Columns and labels:
Format in all cases: functional
Moraxella catarrhalis = assay: Antibacterial activity against Moraxella catarrhalis SR26840 clinical isolate assessed as growth inhibition by broth microdilution method
Enterococcus faecalis = assay: Antibacterial activity against Enterococcus faecalis SR1004 clinical isolate assessed as growth inhibition by broth microdilution method
Staphylococcus aureus [1] = assay: Antibacterial activity against Staphylococcus aureus SR20549 clinical isolate assessed as growth inhibition by broth microdilution method
Staphylococcus aureus [2] = assay: Antibacterial activity against Staphylococcus aureus Smith assessed as growth inhibition by broth microdilution method
Streptococcus pneumoniae = assay: Antibacterial activity against Streptococcus pneumoniae SR26207 clinical isolate assessed as growth inhibition by broth microdilution method
Haemophilus influenzae = assay: Antibacterial activity against Haemophilus influenzae SR27914 clinical isolate assessed as growth inhibition by broth microdilution method
Enterococcus faecium = assay: Antibacterial activity against Enterococcus faecium SR7940 clinical isolate assessed as growth inhibition by broth microdilution method
Staphylococcus aureus [3] = assay: Antibacterial activity against linezolid-resistant Staphylococcus aureus NRS271 assessed as growth inhibition by broth microdilution method
Staphylococcus aureus [4] = assay: Antibacterial activity against methicillin-resistant Staphylococcus aureus SR3637 infected in JCL/ICR mouse systemic infection model assessed as mortality administered as iv measured over 7 days; conditions: 168 h
Summary of the method: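 Lethal systemic infection model in mice; test agents were given intravenously.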

Staphylococcus aureus [5] = assay: Antibacterial activity against methicillin-resistant Staphylococcus aureus SR3637 assessed as growth inhibition by broth microdilution method

Structure (SMILES): NC(=O)N1CCN(c2c(F)cc(N3C[C@H](CNc4ccon4)OC3=O)cc2F)CCN1
- MIC (Moraxella catarrhalis): 8 µg/mL
- MIC (Enterococcus faecalis): 1 µg/mL
- MIC (Staphylococcus aureus [1]): 0.5 µg/mL
- MIC (Staphylococcus aureus [2]): 1 µg/mL
- MIC (Streptococcus pneumoniae): 0.125 µg/mL
- MIC (Haemophilus influenzae): 16 µg/mL
- MIC (Enterococcus faecium): 1 µg/mL
- MIC (Staphylococcus aureus [3]): 16 µg/mL

Structure (SMILES): COC(=S)NC[C@H]1CN(c2ccc(N3CCn4c(=O)c5cccnc5n4CC3)c(F)c2)C(=O)O1
- MIC (Moraxella catarrhalis): 2 µg/mL
- MIC (Enterococcus faecalis): 0.5 µg/mL
- MIC (Staphylococcus aureus [1]): 0.25 µg/mL
- ED50 (Staphylococcus aureus [4]): 3.17 mg/kg
- MIC (Staphylococcus aureus [2]): 0.25 µg/mL
- MIC (Streptococcus pneumoniae): 0.125 µg/mL
- MIC (Staphylococcus aureus [5]): 0.25 µg/mL
- MIC (Haemophilus influenzae): 16 µg/mL
- MIC (Enterococcus faecium): 0.25 µg/mL
- MIC (Staphylococcus aureus [3]): 2 µg/mL

Structure (SMILES): O=C(NO)N1CCN(c2c(F)cc(N3C[C@H](Cn4ccnn4)OC3=O)cc2F)CCN1
- MIC (Moraxella catarrhalis): 8 µg/mL
- MIC (Enterococcus faecalis): 8 µg/mL
- MIC (Staphylococcus aureus [1]): 2 µg/mL
- MIC (Staphylococcus aureus [2]): 4 µg/mL
- MIC (Streptococcus pneumoniae): 0.5 µg/mL
- MIC (Haemophilus influenzae): 16 µg/mL
- MIC (Enterococcus faecium): 8 µg/mL
- MIC (Staphylococcus aureus [3]): 64 µg/mL

Structure (SMILES): CC(=O)N1CCN(c2c(F)cc(N3C[C@H](CNC(C)=S)OC3=O)cc2F)CCO1
- MIC (Moraxella catarrhalis): 2 µg/mL
- MIC (Enterococcus faecalis): 0.5 µg/mL
- MIC (Staphylococcus aureus [1]): 0.25 µg/mL
- MIC (Staphylococcus aureus [2]): 1 µg/mL
- MIC (Streptococcus pneumoniae): 0.125 µg/mL
- MIC (Haemophilus influenzae): 8 µg/mL
- MIC (Enterococcus faecium): 0.5 µg/mL
- MIC (Staphylococcus aureus [3]): 4 µg/mL

Structure (SMILES): CC(=O)NC[C@H]1CN(c2cc(F)c(N3CCON(C(C)=O)CC3)c(F)c2)C(=O)O1
- MIC (Moraxella catarrhalis): 4 µg/mL
- MIC (Enterococcus faecalis): 2 µg/mL
- MIC (Staphylococcus aureus [1]): 2 µg/mL
- MIC (Staphylococcus aureus [2]): 4 µg/mL
- MIC (Streptococcus pneumoniae): 1 µg/mL
- MIC (Haemophilus influenzae): 32 µg/mL
- MIC (Enterococcus faecium): 4 µg/mL
- MIC (Staphylococcus aureus [3]): 32 µg/mL

Structure (SMILES): O=C(C(F)F)N1CCN(c2c(F)cc(N3C[C@H](Cn4ccnn4)OC3=O)cc2F)CCN1
- MIC (Moraxella catarrhalis): 8 µg/mL
- MIC (Enterococcus faecalis): 1 µg/mL
- MIC (Staphylococcus aureus [1]): 0.5 µg/mL
- MIC (Staphylococcus aureus [2]): 1 µg/mL
- MIC (Streptococcus pneumoniae): 0.125 µg/mL
- MIC (Haemophilus influenzae): 16 µg/mL
- MIC (Enterococcus faecium): 1 µg/mL
- MIC (Staphylococcus aureus [3]): 16 µg/mL

Structure (SMILES): COC(=S)NC[C@H]1CN(c2ccc(N3CCNN(C(=O)NO)CC3)c(F)c2)C(=O)O1
- MIC (Moraxella catarrhalis): 4 µg/mL
- MIC (Enterococcus faecalis): 1 µg/mL
- MIC (Staphylococcus aureus [1]): 0.5 µg/mL
- MIC (Staphylococcus aureus [2]): 1 µg/mL
- MIC (Streptococcus pneumoniae): ≤ 0.063 µg/mL
- MIC (Haemophilus influenzae): 4 µg/mL
- MIC (Enterococcus faecium): 1 µg/mL
- MIC (Staphylococcus aureus [3]): 16 µg/mL

Structure (SMILES): CC(=O)NC[C@H]1CN(c2cc(F)c(N3CCn4c(=O)c5cc(N)cnc5n4CC3)c(F)c2)C(=O)O1
- MIC (Moraxella catarrhalis): 8 µg/mL
- MIC (Enterococcus faecalis): 2 µg/mL
- MIC (Staphylococcus aureus [1]): 1 µg/mL
- MIC (Staphylococcus aureus [2]): 0.5 µg/mL
- MIC (Streptococcus pneumoniae): 0.25 µg/mL
- MIC (Haemophilus influenzae): 32 µg/mL
- MIC (Enterococcus faecium): 2 µg/mL
- MIC (Staphylococcus aureus [3]): 8 µg/mL

Structure (SMILES): CC(=O)NC[C@H]1CN(c2cc(F)c(N3CCn4c(=O)c5cccnc5n4CC3)c(F)c2)C(=O)O1
- MIC (Moraxella catarrhalis): 4 µg/mL
- MIC (Enterococcus faecalis): 1 µg/mL
- MIC (Staphylococcus aureus [1]): 1 µg/mL
- MIC (Staphylococcus aureus [2]): 0.5 µg/mL
- MIC (Streptococcus pneumoniae): 0.25 µg/mL
- MIC (Haemophilus influenzae): 16 µg/mL
- MIC (Enterococcus faecium): 1 µg/mL
- MIC (Staphylococcus aureus [3]): 8 µg/mL

Structure (SMILES): CC(=O)NC[C@H]1CN(c2cc(F)c(N3CCn4c(=O)c5cc(Br)cnc5n4CC3)c(F)c2)C(=O)O1
- MIC (Moraxella catarrhalis): 4 µg/mL
- MIC (Enterococcus faecalis): 2 µg/mL
- MIC (Staphylococcus aureus [1]): 1 µg/mL
- MIC (Staphylococcus aureus [2]): 1 µg/mL
- MIC (Streptococcus pneumoniae): 0.25 µg/mL
- MIC (Haemophilus influenzae): 64 µg/mL
- MIC (Enterococcus faecium): 1 µg/mL
- MIC (Staphylococcus aureus [3]): 8 µg/mL

Structure (SMILES): CC(=O)N1CCN(c2c(F)cc(N3C[C@H](Cn4ccnn4)OC3=O)cc2F)CCN1
- MIC (Moraxella catarrhalis): 16 µg/mL
- MIC (Enterococcus faecalis): 2 µg/mL
- MIC (Staphylococcus aureus [1]): 1 µg/mL
- MIC (Staphylococcus aureus [2]): 2 µg/mL
- MIC (Streptococcus pneumoniae): 1 µg/mL
- MIC (Haemophilus influenzae): 32 µg/mL
- MIC (Enterococcus faecium): 2 µg/mL
- MIC (Staphylococcus aureus [3]): 16 µg/mL

Structure (SMILES): COC(=S)NC[C@H]1CN(c2ccc(N3CCNN(C(C)=O)CC3)c(F)c2)C(=O)O1
- MIC (Moraxella catarrhalis): 4 µg/mL
- MIC (Enterococcus faecalis): 0.5 µg/mL
- MIC (Staphylococcus aureus [1]): 0.5 µg/mL
- ED50 (Staphylococcus aureus [4]): 2.85 mg/kg
- MIC (Staphylococcus aureus [2]): 1 µg/mL
- MIC (Streptococcus pneumoniae): 0.063 µg/mL
- MIC (Staphylococcus aureus [5]): 0.5 µg/mL
- MIC (Haemophilus influenzae): 16 µg/mL
- MIC (Enterococcus faecium): 0.5 µg/mL
- MIC (Staphylococcus aureus [3]): 8 µg/mL

Structure (SMILES): CONC(=O)N1CCN(c2ccc(N3C[C@H](CNC(=S)OC)OC3=O)cc2F)CCN1
- MIC (Moraxella catarrhalis): 4 µg/mL
- MIC (Enterococcus faecalis): 0.5 µg/mL
- MIC (Staphylococcus aureus [1]): 1 µg/mL
- MIC (Staphylococcus aureus [2]): 1 µg/mL
- MIC (Streptococcus pneumoniae): 0.25 µg/mL
- MIC (Haemophilus influenzae): 16 µg/mL
- MIC (Enterococcus faecium): 0.5 µg/mL
- MIC (Staphylococcus aureus [3]): 16 µg/mL

Structure (SMILES): CONC(=O)N1CCN(c2c(F)cc(N3C[C@H](CNC(=S)OC)OC3=O)cc2F)CCO1
- MIC (Moraxella catarrhalis): 2 µg/mL
- MIC (Enterococcus faecalis): 1 µg/mL
- MIC (Staphylococcus aureus [1]): 0.5 µg/mL
- MIC (Staphylococcus aureus [2]): 1 µg/mL
- MIC (Streptococcus pneumoniae): 0.125 µg/mL
- MIC (Haemophilus influenzae): 16 µg/mL
- MIC (Enterococcus faecium): 0.5 µg/mL
- MIC (Staphylococcus aureus [3]): 8 µg/mL

Structure (SMILES): O=C1O[C@@H](Cn2ccnn2)CN1c1cc(F)c(N2CCn3c(=O)c4cccnc4n3CC2)c(F)c1
- MIC (Moraxella catarrhalis): 8 µg/mL
- MIC (Enterococcus faecalis): 1 µg/mL
- MIC (Staphylococcus aureus [1]): 0.5 µg/mL
- MIC (Staphylococcus aureus [2]): 2 µg/mL
- MIC (Streptococcus pneumoniae): 0.5 µg/mL
- MIC (Haemophilus influenzae): 32 µg/mL
- MIC (Enterococcus faecium): 1 µg/mL
- MIC (Staphylococcus aureus [3]): 8 µg/mL

Structure (SMILES): NC(=O)N1CCN(c2c(F)cc(N3C[C@H](Cn4ccnn4)OC3=O)cc2F)CCN1
- MIC (Moraxella catarrhalis): 4 µg/mL
- MIC (Enterococcus faecalis): 2 µg/mL
- MIC (Staphylococcus aureus [1]): 1 µg/mL
- MIC (Staphylococcus aureus [2]): 1 µg/mL
- MIC (Streptococcus pneumoniae): 0.5 µg/mL
- MIC (Haemophilus influenzae): 16 µg/mL
- MIC (Enterococcus faecium): 4 µg/mL
- MIC (Staphylococcus aureus [3]): 32 µg/mL
